Laboratory results taken from ChEMBL document CHEMBL5724801, “EUbOPEN Chemogenomics Library - Multiplex” (2024).
“And” between values parts separate entries of the source, which are not always exact repeats. Equal values may be shown once.

Tested on: HEK-293T
Test: Multiplex assay against HEK293T
Type: toxicity, cell-based
Details: human
Procedure, shortened: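 With compound added, live cells were imaged on a CQ1 microscope at 37°C and 5% CO2; staining with Hoechst33342, BioTracker Green Microtubule Cytoskeleton Dye, MitoTracker Red and Annexin V Alexa Fluor 680 had been done at seeding. The CellPathfinder machine-learning gating scheme split cells into Hoechst high-intensity objects or normal cells, normal cells into healthy, pyknosed or fragmented nuclei, and pyknosed cells into mitotic or apoptotic. The tubulin, mitochondrial-mass and membrane-permeability phenotypes are per cents of healthy-nucleus cells.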

[1] = 12 h, 1 µM, compound concentration 1 uM
[2] = 12 h, 10 µM, compound concentration 10 uM
[3] = 24 h, 1 µM, compound concentration 1 uM
[4] = 24 h, 10 µM, compound concentration 10 uM
[5] = 48 h, 1 µM, compound concentration 1 uM
[6] = 48 h, 10 µM, compound concentration 10 uM

CN1[C@@H](CC(=O)c2ccccc2)CCC[C@H]1C[C@H](O)c1ccccc1.Cl [LOBELINE HYDROCHLORIDE]
Population Apoptotic (%) [1]: 5.84% and 10.26%
Population Fragmented Nuclei (%) [1]: 1.05% and 2.84%
Population Hoechst High Intensity Objects (%) [1]: 0.52% and 0%
Population Membrane Permeable-Phenotype (%) [1]: 0%
Population Mitochondria Different-Phenotype (%) [1]: 33.04% and 30%
Population Mitotic Cells (%) [1]: 94.16% and 89.74%
Population Normal (%) [1]: 99.48% and 100%
Population Pyknosed Nuclei (%) [1]: 40.31% and 82.98%
Total Cell Count [1]: 384 and 141
Population Apoptotic (%) [2]: 13.08% and 13.61%
Population Fragmented Nuclei (%) [2]: 4.88% and 1.1%
Population Healthy Nuclei (%) [2]: 49.83% and 17.68%
Population Hoechst High Intensity Objects (%) [2]: 0% and 0.55%
Population Membrane Permeable-Phenotype (%) [2]: 0.7% and 0%
Population Mitochondria Different-Phenotype (%) [2]: 17.48% and 37.5%
Population Mitotic Cells (%) [2]: 86.92% and 86.39%
Population Normal (%) [2]: 100% and 99.45%
Population Pyknosed Nuclei (%) [2]: 45.3% and 81.22%
Total Cell Count [2]: 287 and 182
Population Apoptotic (%) [3]: 12.24% and 13.68%
Population Fragmented Nuclei (%) [3]: 2.04% and 2.68%
Population Healthy Nuclei (%) [3]: 74.92% and 33.56%
Population Hoechst High Intensity Objects (%) [3]: 0%
Population Membrane Permeable-Phenotype (%) [3]: 1.67% and 0%
Population Mitochondria Different-Phenotype (%) [3]: 11.3% and 14%
Population Mitotic Cells (%) [3]: 87.76% and 86.32%
Population Normal (%) [3]: 100%
Population Pyknosed Nuclei (%) [3]: 23.04% and 63.76%
Population Tubulin-Different-Phenotype (%) [3]: 10.46% and 6%
Population Apoptotic (%) [4]: 16.35% and 24.8%
Population Fragmented Nuclei (%) [4]: 2.39% and 1.53%
Population Healthy Nuclei (%) [4]: 69.95% and 34.69%
Population Hoechst High Intensity Objects (%) [4]: 0%
Population Membrane Permeable-Phenotype (%) [4]: 1.52% and 1.47%
Population Mitochondria Different-Phenotype (%) [4]: 18.63% and 22.06%
Population Mitotic Cells (%) [4]: 83.65% and 75.2%
Population Normal (%) [4]: 100%
Population Pyknosed Nuclei (%) [4]: 27.66% and 63.78%
Population Tubulin-Different-Phenotype (%) [4]: 12.55% and 11.76%
Total Cell Count [4]: 376 and 196
Population Apoptotic (%) [5]: 7.27% and 13.92%
Population Fragmented Nuclei (%) [5]: 2.75% and 1.71%
Population Healthy Nuclei (%) [5]: 84.62% and 53.14%
Population Hoechst High Intensity Objects (%) [5]: 0%
Population Membrane Permeable-Phenotype (%) [5]: 5.33% and 1.08%
Population Mitochondria Different-Phenotype (%) [5]: 11.75% and 19.35%
Population Mitotic Cells (%) [5]: 92.73% and 86.08%
Population Normal (%) [5]: 100%
Population Fragmented Nuclei (%) [6]: 2.84% and 1.89%
Population Healthy Nuclei (%) [6]: 86.48% and 58.49%
Population Hoechst High Intensity Objects (%) [6]: 0% and 0.75%
Population Membrane Permeable-Phenotype (%) [6]: 2.5% and 0%
Population Mitochondria Different-Phenotype (%) [6]: 30.22% and 37.42%
Population Mitotic Cells (%) [6]: 94.68% and 75.24%
Population Normal (%) [6]: 100% and 99.25%

Cc1cc(=O)n(C)c2cc(N3C(=O)CC[C@H](NS(=O)(=O)CC(C)C)[C@H]3c3ccc(Cl)cc3)ccc12
Population Apoptotic (%) [1]: 43% and 63%
Population Fragmented Nuclei (%) [1]: 7% and 6%
Population Healthy Nuclei (%) [1]: 83% and 78%
Population Hoechst High Intensity Objects (%) [1]: 8% and 6%
Population Membrane Permeable-Phenotype (%) [1]: 0%
Population Mitochondria Different-Phenotype (%) [1]: 41% and 53%
Population Mitotic Cells (%) [1]: 56% and 36%
Population Normal (%) [1]: 91% and 93%
Population Pyknosed Nuclei (%) [1]: 8% and 14%
Population Tubulin-Different-Phenotype (%) [1]: 32% and 14%
Total Cell Count [1]: 454 and 265
Population Apoptotic (%) [2]: 47% and 50%
Population Fragmented Nuclei (%) [2]: 4% and 6%
Population Healthy Nuclei (%) [2]: 70% and 66%
Population Hoechst High Intensity Objects (%) [2]: 11% and 16%
Population Membrane Permeable-Phenotype (%) [2]: 0%
Population Mitochondria Different-Phenotype (%) [2]: 75% and 86%
Population Mitotic Cells (%) [2]: 52% and 49%
Population Normal (%) [2]: 88% and 83%
Population Pyknosed Nuclei (%) [2]: 24% and 27%
Population Tubulin-Different-Phenotype (%) [2]: 81% and 66%
Total Cell Count [2]: 368 and 331
Population Apoptotic (%) [3]: 33% and 36%
Population Fragmented Nuclei (%) [3]: 9% and 4%
Population Healthy Nuclei (%) [3]: 81% and 82%
Population Hoechst High Intensity Objects (%) [3]: 4% and 5%
Population Membrane Permeable-Phenotype (%) [3]: 0% and 1%
Population Mitochondria Different-Phenotype (%) [3]: 25% and 42%
Population Mitotic Cells (%) [3]: 66% and 63%
Population Normal (%) [3]: 95% and 94%
Population Pyknosed Nuclei (%) [3]: 9% and 13%
Population Tubulin-Different-Phenotype (%) [3]: 19% and 17%
Total Cell Count [3]: 646 and 327
Population Apoptotic (%) [4]: 34% and 76%
Population Fragmented Nuclei (%) [4]: 7% and 8%
Population Healthy Nuclei (%) [4]: 72% and 67%
Population Hoechst High Intensity Objects (%) [4]: 9% and 22%
Population Membrane Permeable-Phenotype (%) [4]: 0%
Population Mitochondria Different-Phenotype (%) [4]: 67% and 85%
Population Mitotic Cells (%) [4]: 65% and 23%
Population Normal (%) [4]: 90% and 77%
Population Pyknosed Nuclei (%) [4]: 19% and 23%
Population Tubulin-Different-Phenotype (%) [4]: 67% and 71%
Total Cell Count [4]: 419 and 328
Population Apoptotic (%) [5]: 25% and 31%
Population Fragmented Nuclei (%) [5]: 14% and 11%
Population Healthy Nuclei (%) [5]: 78% and 79%
Population Hoechst High Intensity Objects (%) [5]: 3% and 7%
Population Membrane Permeable-Phenotype (%) [5]: 0%
Population Mitochondria Different-Phenotype (%) [5]: 17% and 20%
Population Mitotic Cells (%) [5]: 74% and 68%
Population Normal (%) [5]: 96% and 92%
Population Pyknosed Nuclei (%) [5]: 6% and 9%
Population Tubulin-Different-Phenotype (%) [5]: 15% and 17%
Total Cell Count [5]: 985 and 454
Population Apoptotic (%) [6]: 56% and 66%
Population Fragmented Nuclei (%) [6]: 12%
Population Healthy Nuclei (%) [6]: 77% and 67%
Population Hoechst High Intensity Objects (%) [6]: 10% and 19%
Population Membrane Permeable-Phenotype (%) [6]: 1% and 0%
Population Mitochondria Different-Phenotype (%) [6]: 67% and 76%
Population Mitotic Cells (%) [6]: 43% and 33%
Population Normal (%) [6]: 89% and 80%
Population Pyknosed Nuclei (%) [6]: 10% and 19%
Population Tubulin-Different-Phenotype (%) [6]: 58% and 56%
Total Cell Count [6]: 548 and 371

C[C@H](NC(=O)CNC(=O)c1cccc(Cl)c1)c1ccccc1
Population Apoptotic (%) [1]: 33% and 48%
Population Fragmented Nuclei (%) [1]: 5% and 6%
Population Healthy Nuclei (%) [1]: 79% and 84%
Population Hoechst High Intensity Objects (%) [1]: 8% and 4%
Population Membrane Permeable-Phenotype (%) [1]: 0%
Population Mitochondria Different-Phenotype (%) [1]: 39% and 52%
Population Mitotic Cells (%) [1]: 66% and 51%
Population Normal (%) [1]: 91% and 95%
Population Pyknosed Nuclei (%) [1]: 15% and 9%
Population Tubulin-Different-Phenotype (%) [1]: 29% and 17%
Total Cell Count [1]: 449 and 384
Population Apoptotic (%) [2]: 41% and 58%
Population Fragmented Nuclei (%) [2]: 6% and 7%
Population Healthy Nuclei (%) [2]: 76% and 77%
Population Hoechst High Intensity Objects (%) [2]: 7% and 13%
Population Membrane Permeable-Phenotype (%) [2]: 0%
Population Mitochondria Different-Phenotype (%) [2]: 54% and 61%
Population Mitotic Cells (%) [2]: 58% and 41%
Population Normal (%) [2]: 92% and 86%
Population Pyknosed Nuclei (%) [2]: 17% and 15%
Population Tubulin-Different-Phenotype (%) [2]: 39% and 33%
Total Cell Count [2]: 362 and 272
Population Apoptotic (%) [3]: 23% and 45%
Population Fragmented Nuclei (%) [3]: 9% and 7%
Population Healthy Nuclei (%) [3]: 80% and 84%
Population Hoechst High Intensity Objects (%) [3]: 4% and 2%
Population Membrane Permeable-Phenotype (%) [3]: 1% and 0%
Population Mitochondria Different-Phenotype (%) [3]: 25% and 32%
Population Mitotic Cells (%) [3]: 76% and 54%
Population Normal (%) [3]: 95% and 97%
Population Pyknosed Nuclei (%) [3]: 10% and 7%
Population Tubulin-Different-Phenotype (%) [3]: 15% and 9%
Total Cell Count [3]: 646 and 476
Population Apoptotic (%) [4]: 43% and 58%
Population Fragmented Nuclei (%) [4]: 9% and 10%
Population Healthy Nuclei (%) [4]: 77% and 78%
Population Hoechst High Intensity Objects (%) [4]: 4% and 9%
Population Membrane Permeable-Phenotype (%) [4]: 0%
Population Mitochondria Different-Phenotype (%) [4]: 39% and 49%
Population Mitotic Cells (%) [4]: 56% and 41%
Population Normal (%) [4]: 95% and 90%
Population Pyknosed Nuclei (%) [4]: 12% and 11%
Population Tubulin-Different-Phenotype (%) [4]: 25% and 19%
Total Cell Count [4]: 505 and 303
Population Apoptotic (%) [5]: 19% and 30%
Population Fragmented Nuclei (%) [5]: 13%
Population Healthy Nuclei (%) [5]: 80% and 81%
Population Hoechst High Intensity Objects (%) [5]: 3% and 2%
Population Membrane Permeable-Phenotype (%) [5]: 0% and 2%
Population Mitochondria Different-Phenotype (%) [5]: 15% and 16%
Population Mitotic Cells (%) [5]: 80% and 70%
Population Normal (%) [5]: 96% and 97%
Population Pyknosed Nuclei (%) [5]: 5%
Population Tubulin-Different-Phenotype (%) [5]: 12% and 6%
Total Cell Count [5]: 984 and 606
Population Apoptotic (%) [6]: 44% and 35%
Population Fragmented Nuclei (%) [6]: 15% and 19%
Population Healthy Nuclei (%) [6]: 77% and 72%
Population Hoechst High Intensity Objects (%) [6]: 1% and 2%
Population Membrane Permeable-Phenotype (%) [6]: 0%
Population Mitochondria Different-Phenotype (%) [6]: 26% and 28%
Population Mitotic Cells (%) [6]: 55% and 64%
Population Normal (%) [6]: 98% and 97%
Population Pyknosed Nuclei (%) [6]: 7%
Population Tubulin-Different-Phenotype (%) [6]: 18% and 16%
Total Cell Count [6]: 735 and 462
